Measurements: ChEMBL document CHEMBL1126038, “3-(2-Carboxyindol-3-yl)propionic acid-based antagonists of the N-methyl-D-aspartic acid receptor associated glycine binding site” (J Med Chem, 1992)

Key:
[1] = target: Glutamate NMDA receptor (Rattus norvegicus) (UniProt P35439+Q00959+Q00960+Q00961+Q62645+Q8VHN2+Q9R1M7); test: Ratio of the inhibitory activity against […] for rat cortical and hippocampal membrane glutamate binding site to [3H]glycine for rat cortical and hippocampal membrane binding site.; assay type: tissue-based; conditions: Hippocampus
[2] = Ability to compete with […] for rat cortical and hippocampal membrane glutamate binding site.; assay type: tissue-based, Hippocampus
How it was run: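 Competition binding against [³H]CPP at the glutamate site, using rat cortical and hippocampal membranes. Values are means of two or more experiments, with standard errors ±10-30% of the mean.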

Glutamate NMDA receptor = test: Ability to compete with [3H]glycine for strychnine-insensitive binding sites on rat cortical and hippocampal membrane; assay type: tissue-based, Hippocampus
How it was run: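 Rat cortical plus hippocampal membranes, competing against [³H]glycine at strychnine-insensitive sites. Values are the mean of ≥2 experiments, with SE within 10-30% of the mean.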

[3] = The compound was evaluated for the ability to compete with […] for rat cortical and hippocampal membrane glutamate binding site.; assay type: tissue-based, Hippocampus
How it was run: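 Competition binding against [³H]CPP at the glutamate site, using rat cortical and hippocampal membranes. […] Values are means of two or more experiments, with standard errors ±10-30% of the mean.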

[4] = target: Glutamate receptor ionotropic, NMDA 1 (Rattus norvegicus, UniProt P35439); test: The compound was evaluated for the ability to compete with [3H]glycine for strychnine-insensitive binding sites on rat cortical and hippocampal membrane; assay type: tissue-based, Hippocampus
How it was run: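 Rat cortical plus hippocampal membranes, competing against [³H]glycine at strychnine-insensitive sites. […] Values are the mean of ≥2 experiments, with SE within 10-30% of the mean.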

[5] = target: Glutamate receptor ionotropic, AMPA (Rattus norvegicus, UniProt P19490+P19491+P19492+P19493); test: The compound was evaluated […] for the competitive binding against […] for rat cortical and hippocampal membrane glutamate binding site.
[6] = target: Glutamate receptor ionotropic, kainate; test: The compound was evaluated […] for the competitive binding against [3H]kainate for rat cortical and hippocampal membrane glutamate binding site.
Mus musculus [7] = test: The compound was evaluated in vivo for the anticonvulsant activity in quinolinic acid seizure model (intracerebroventricular), for 5 min drug pretreatment time; assay type: functional; conditions: central
How it was run: (§1)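 Mice got test compound in distilled water with a few drops of Tween (1 mL/kg) at set times before icv quinolinic acid (7.7 μg in 5 μL saline). Clonic-tonic seizures were watched for 15 min, and non-convulsing mice counted as protected.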

Mus musculus [8] = test: The compound was evaluated in vivo for the anticonvulsant activity in audiogenic seizure model (intraperitoneal), for 2 hr drug pretreatment time; assay type: functional; conditions: ip
How it was run: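 Male DBA/2J audiogenic-susceptible mice (groups of 6-8) got test compound in methylcellulose, with saline controls by the same route. A 110 dB (12 KHz) sound was given for 30 s. Absence of tonic hindlimb extension counted as protection. ED50 was reported.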

Mus musculus [9] = test: The compound was evaluated in vivo for the anticonvulsant activity in quinolinic acid + probenecid seizure model (intravenous), for 5 min drug pretreatment time; assay type: functional
How it was run: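 Quinolinic acid seizure in mice: probenecid 200 mg/kg ip given 30 min before the test compound. Test compound in distilled water with Tween (1 mL/kg), then icv quinolinic acid (7.7 μg in 5 μL saline). Mice were watched 15 min for clonic-tonic seizures.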

Mus musculus [10] = test: The compound was evaluated in vivo for the anticonvulsant activity in quinolinic acid seizure model (intraperitoneal), for 2 hr drug pretreatment time; assay type: functional; conditions: ip; how it was run: as §1
Mus musculus [11] = test: The compound was evaluated in vivo for the anticonvulsant activity in quinolinic acid seizure model (intravenous), for 5 min drug pretreatment time; assay type: functional; how it was run: as §1

SMILES | Ratio [1] | IC50 [2] [µM] | IC50 (Glutamate NMDA receptor) [µM] | other results
O=C(O)c1cc2c(Cl)cc(Cl)cc2[nH]1 | > 150 | > 1000 | – | –
O=C(O)CCc1c(C(=O)O)[nH]c2c(Cl)cccc12 | > 1 | > 1000 | > 100 | –
O=C(O)c1cc2ccccc2[nH]1 [INDOLE-2-CARBOXYLIC ACID] | 40 | 4200 | – | –
COc1cc(C(=O)O)nc2ccccc12 | – | – | – | IC50 [3]: > 100 µM; IC50 [4]: > 100 µM
O=C(O)CCc1cc(C(=O)O)nc2ccccc12 | – | > 100 | > 100 | –
COc1cc(OC)c2c(CCC(=O)O)c(C(=O)O)[nH]c2c1 | – | – | > 100 | –
O=C(O)CCc1c(C(=O)O)[nH]c2c1ccc1ccccc12 | – | – | > 100 | –
O=C(O)CCc1c(C(=O)O)[nH]c2ccc3ccccc3c12 | – | – | > 100 | –
O=C(O)c1cc(=O)c2ccccc2[nH]1 [TRANSTORINE] | – | 71 | – | –
CS(=O)(=O)Nc1ccc2c(CCC(=O)O)c(C(=O)O)[nH]c2c1 | – | – | > 100 | –
O=C(O)CCc1c(C(=O)O)[nH]c2cccc(Cl)c12 | 10 | 60 | – | –
O=C(O)CCc1c(C(=O)O)[nH]c2cc(Oc3ccccc3)ccc12 | – | – | > 1000 | –

Continued, in another order:

Ratio [1] | IC50 [2] [µM] | IC50 (Glutamate NMDA receptor) [µM] | SMILES | other results
80 | 12 | 0.143 | O=C(O)c1cc(O)c2c(Cl)cc(Cl)cc2n1 | –
– | – | 13 | O=C(O)CCc1c(C(=O)O)[nH]c2cccc(C(F)(F)F)c12 | –
– | – | 5 | O=C(O)CCc1c(C(=O)O)[nH]c2cc(F)ccc12 | –
– | – | 4 | O=C(O)CCc1c(C(=O)O)[nH]c2cc(F)cc(F)c12 | –
3 | 51 | 17 | O=C(O)CCc1c(C(=O)O)[nH]c2cccc(F)c12 | –
– | – | 8 | O=C(O)CCc1c(C(=O)O)[nH]c2cc(C(F)(F)F)ccc12 | –
28 | 710 | 25 | O=C(O)COc1cc(C(=O)O)nc2ccccc12 | –
2100 CPP/GLY | 358 | 0.17 | O=C(O)CCc1c(C(=O)O)[nH]c2cc(Cl)cc(Cl)c12 | IC50 [5]: 273 µM; IC50 [6]: 418 µM; ED50 (Mus musculus [7]): 1.5 µg; ED50 (Mus musculus [8]): 100 mg/kg; ED50 (Mus musculus [9]): 50 mg/kg; ED50 (Mus musculus [10]): 256 mg/kg; ED50 (Mus musculus [11]): > 50 mg/kg
1.6 | 16 | 12 | O=C(O)CSc1c(C(=O)O)[nH]c2ccccc12 | –
– | – | 0.1 | O=C(O)CSc1c(C(=O)O)[nH]c2cc(Cl)cc(Cl)c12 | IC50 [5]: > 100 µM; IC50 [6]: > 100 µM
2 | 25 | 23 | O=C(O)CCc1c(C(=O)O)[nH]c2ccc(Cl)cc12 | –
11 | 141 | 13 | COc1ccc2c(CCC(=O)O)c(C(=O)O)[nH]c2c1 | –
> 2 | > 100 | 45 | Cn1c(C(=O)O)c(CCC(=O)O)c2c(Cl)cc(Cl)cc21 | –
– | – | 2.5 | O=C(O)CCc1c(C(=O)O)[nH]c2cc([N+](=O)[O-])ccc12 | –
140 | 283 | 2 | O=C(O)CCc1c(C(=O)O)[nH]c2cc(Cl)ccc12 | –
– | – | 75 | O=C(O)CCc1c(C(=O)O)[nH]c2cccc([N+](=O)[O-])c12 | –
1 | 34 | 27 | O=C(O)CCc1c(C(=O)O)[nH]c2ccccc12 | –
